Reference: ChEMBL document CHEMBL1157034, “Synthesis of 1-benzyl-3-(5-hydroxymethyl-2-furyl)selenolo[3,2-c]pyrazole derivatives as new anticancer agents” (Eur J Med Chem, 2010)

Assays:
[1] = Antitumor activity against human […] cells after 48 hrs by MTT assay; type: functional
EKVX = experiment: Antitumor activity against human EKVX cells after 48 hrs by MTT assay; type: functional
HOP-92 = experiment: Antitumor activity against human HOP92 cells after 48 hrs by MTT assay; type: functional; conditions: HOP-92, 48 h
NCI-H226 = experiment: Antitumor activity against human NCI-H226 cells after 48 hrs by MTT assay; type: functional, cell-based; conditions: NCI-H226, 48 h
Outline: (§1)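 Cells grown at 37 °C in humidified 5% CO2, seeded at 1×10^4 cells/well, and allowed to attach for 24 h. They were then exposed to a range of concentrations for 48 h, washed with PBS, and given 1 mg/ml MTT for 2 h. Formazan was dissolved in DMSO and read at 570 nm.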

NCI-H322M = experiment: Antitumor activity against human NCI-H322M cells after 48 hrs by MTT assay; type: functional
NCI-H460 = experiment: Antitumor activity against human NCI-H460 cells after 48 hrs by MTT assay; type: functional; conditions: NCI-H460, 48 h
COLO 205 = experiment: Antitumor activity against human COLO205 cells after 48 hrs by MTT assay; type: functional; conditions: COLO 205, 48 h
HCC 2998 = experiment: Antitumor activity against human HCC2998 cells after 48 hrs by MTT assay; type: functional; conditions: HCC 2998, 48 h
KM12 = experiment: Antitumor activity against human KM12 cells after 48 hrs by MTT assay; type: functional; conditions: KM12, 48 h
SF-295 = experiment: Antitumor activity against human SF295 cells after 48 hrs by MTT assay; type: functional; conditions: SF-295, 48 h
SF-539 = experiment: Antitumor activity against human SF539 cells after 48 hrs by MTT assay; type: functional; conditions: SF-539, 48 h
SNB-19 = experiment: Antitumor activity against human SNB19 cells after 48 hrs by MTT assay; type: functional; conditions: SNB-19, 48 h
Malme-3M = experiment: Antitumor activity against human MALME-3M cells after 48 hrs by MTT assay; type: functional
MDA-MB-435 = experiment: Antitumor activity against human MDA-MB-435 cells after 48 hrs by MTT assay; type: functional; conditions: MDA-MB-435, 48 h
SK-MEL-2 = experiment: Antitumor activity against human SK-MEL-2 cells after 48 hrs by MTT assay; type: functional; conditions: SK-MEL-2, 48 h
SK-MEL-28 = experiment: Antitumor activity against human SK-MEL-28 cells after 48 hrs by MTT assay; type: functional; conditions: SK-MEL-28, 48 h
SK-MEL-5 = experiment: Antitumor activity against human SK-MEL-5 cells after 48 hrs by MTT assay; type: functional; conditions: SK-MEL-5, 48 h
UACC-62 = experiment: Antitumor activity against human UACC62 cells after 48 hrs by MTT assay; type: functional; conditions: UACC-62, 48 h
OVCAR-3 = experiment: Antitumor activity against human OVCAR-3 cells after 48 hrs by MTT assay; type: functional; conditions: OVCAR-3, 48 h
OVCAR-8 = experiment: Antitumor activity against human OVCAR8 cells after 48 hrs by MTT assay; type: functional; conditions: OVCAR-8, 48 h
SK-OV-3 = experiment: Antitumor activity against human SKOV3 cells after 48 hrs by MTT assay; type: functional; conditions: SK-OV-3, 48 h
786-0 = experiment: Antitumor activity against human 786-0 cells after 48 hrs by MTT assay; type: functional; conditions: 786-0, 48 h
A498 = experiment: Antitumor activity against human A498 cells after 48 hrs by MTT assay; type: functional; conditions: A498, 48 h; outline: as §1
RXF 393 = experiment: Antitumor activity against human RXF393 cells after 48 hrs by MTT assay; type: functional; conditions: RXF 393, 48 h
SN12C = experiment: Antitumor activity against human SN12C cells after 48 hrs by MTT assay; type: functional
TK-10 = experiment: Antitumor activity against human TK10 cells after 48 hrs by MTT assay; type: functional; conditions: TK-10, 48 h
UO-31 = experiment: Antitumor activity against human UO31 cells after 48 hrs by MTT assay; type: functional; conditions: UO-31, 48 h
DU-145 = experiment: Antitumor activity against human DU145 cells after 48 hrs by MTT assay; type: functional; conditions: DU-145, 48 h
T47D = experiment: Antitumor activity against human T47D cells after 48 hrs by MTT assay; type: functional
CCRF-CEM = experiment: Antitumor activity against human CCRF-CEM cells after 48 hrs by MTT assay; type: functional
K562 = experiment: Antitumor activity against human K562 cells after 48 hrs by MTT assay; type: functional; conditions: K562, 48 h
[2] = read-out: pLC50 (the source's name) (converted)

SMILES: OCc1ccc(-c2nn(Cc3ccccc3)c3cc[se]c23)o1
- GI50 [1]: 22.4 µM
- CC50 [1, 2]: > 100 µM
- TGI ([1]; read-out: pTGI): > 100 µM
- GI50 (EKVX): 33.1 µM
- CC50 (EKVX; [2]): > 100 µM
- TGI (EKVX; read-out: pTGI): > 100 µM
- GI50 (HOP-92): 18.2 µM
- CC50 (HOP-92; [2]): > 100 µM
- TGI (HOP-92; read-out: pTGI (converted)): 79.4 µM
- GI50 (NCI-H226): 316 nM
- TGI (NCI-H226; read-out: pTGI (converted)): 977 nM
- GI50 (NCI-H322M): 40.7 µM
- CC50 (NCI-H322M; [2]): > 100 µM
- TGI (NCI-H322M; read-out: pTGI): > 100 µM
- GI50 (NCI-H460): 28.2 µM
- CC50 (NCI-H460; [2]): > 100 µM
- TGI (NCI-H460; read-out: pTGI): > 100 µM
- GI50 (COLO 205): 29.5 µM
- CC50 (COLO 205; [2]): > 100 µM
- TGI (COLO 205; read-out: pTGI): > 100 µM
- GI50 (HCC 2998): 32.4 µM
- CC50 (HCC 2998; [2]): > 100 µM
- TGI (HCC 2998; read-out: pTGI): > 100 µM
- GI50 (KM12): 49 µM
- CC50 (KM12; [2]): > 100 µM
- TGI (KM12; read-out: pTGI): > 100 µM
- GI50 (SF-295): 19.1 µM
- CC50 (SF-295; [2]): > 100 µM
- TGI (SF-295; read-out: pTGI (converted)): 63.1 µM
- GI50 (SF-539): 27.5 µM
- CC50 (SF-539; [2]): > 100 µM
- TGI (SF-539; read-out: pTGI): > 100 µM
- GI50 (SNB-19): 49 µM
- CC50 (SNB-19; [2]): > 100 µM
- TGI (SNB-19; read-out: pTGI): > 100 µM
- GI50 (Malme-3M): 25.7 µM
- CC50 (Malme-3M; [2]): > 100 µM
- TGI (Malme-3M; read-out: pTGI): > 100 µM
- GI50 (MDA-MB-435): 23.4 µM
- CC50 (MDA-MB-435; [2]): > 100 µM
- TGI (MDA-MB-435; read-out: pTGI (converted)): 75.9 µM
- GI50 (SK-MEL-2): 35.5 µM
- CC50 (SK-MEL-2; [2]): > 100 µM
- TGI (SK-MEL-2; read-out: pTGI): > 100 µM
- GI50 (SK-MEL-28): 28.8 µM
- CC50 (SK-MEL-28; [2]): > 100 µM
- TGI (SK-MEL-28; read-out: pTGI (converted)): 91.2 µM
- GI50 (SK-MEL-5): 31.6 µM
- CC50 (SK-MEL-5; [2]): > 100 µM
- TGI (SK-MEL-5; read-out: pTGI (converted)): 89.1 µM
- GI50 (UACC-62): 2190 nM
- CC50 (UACC-62; [2]): > 100 µM
- TGI (UACC-62; read-out: pTGI (converted)): 55 µM
- GI50 (OVCAR-3): 13.2 µM
- CC50 (OVCAR-3; [2]): > 100 µM
- TGI (OVCAR-3; read-out: pTGI (converted)): 79.4 µM
- GI50 (OVCAR-8; read-out: pGI50 (converted)): 55 µM
- CC50 (OVCAR-8; [2]): > 100 µM
- TGI (OVCAR-8; read-out: pTGI): > 100 µM
- GI50 (SK-OV-3; read-out: pGI50 (converted)): 46.8 µM
- CC50 (SK-OV-3; [2]): > 100 µM
- TGI (SK-OV-3; read-out: pTGI): > 100 µM
- GI50 (786-0; read-out: pGI50 (converted)): 33.1 µM
- CC50 (786-0; [2]): > 100 µM
- TGI (786-0; read-out: pTGI): > 100 µM
- GI50 (A498; read-out: pGI50 (converted)): 162 nM
- CC50 (A498; read-out: pLC50 (converted)): 631 nM
- TGI (A498; read-out: pTGI): 324 nM
- GI50 (RXF 393; read-out: pGI50 (converted)): 11.5 µM
- CC50 (RXF 393; [2]): > 100 µM
- TGI (RXF 393; read-out: pTGI): 51.3 µM
- GI50 (SN12C; read-out: pGI50 (converted)): 43.6 µM
- CC50 (SN12C; [2]): > 100 µM
- TGI (SN12C; read-out: pTGI): > 100 µM
- GI50 (TK-10; read-out: pGI50 (converted)): 1700 nM
- CC50 (TK-10; [2]): > 100 µM
- TGI (TK-10; read-out: pTGI): > 100 µM
- GI50 (UO-31; read-out: pGI50 (converted)): 41.7 µM
- CC50 (UO-31; [2]): > 100 µM
- TGI (UO-31; read-out: pTGI): > 100 µM
- GI50 (DU-145; read-out: pGI50 (converted)): 45.7 µM
- CC50 (DU-145; [2]): > 100 µM
- TGI (DU-145; read-out: pTGI): > 100 µM
- GI50 (T47D): 21.4 µM
- CC50 (T47D; [2]): > 100 µM
- TGI (T47D; read-out: pTGI (converted)): 89.1 µM
- GI50 (CCRF-CEM): 24.5 µM
- CC50 (CCRF-CEM; [2]): > 100 µM
- TGI (CCRF-CEM; read-out: pTGI): > 100 µM
- GI50 (K562): 25.1 µM
- CC50 (K562; [2]): > 100 µM
- TGI (K562; read-out: pTGI): > 100 µM
